The text below walks through data of ChEMBL document CHEMBL4680238, “Novel octapeptide-DTX prodrugs targeting MMP-7 as effective agents for the treatment of colorectal cancer with lower systemic toxicity” (Eur J Med Chem, 2020).

Data set [1] in a line: Half life in Sprague-Dawley rat plasma t 50 ug/ml up to 72 hrs by RP-HPLC analysis. Format: ADME, cell-free. The conditions noted are these: dose 50 µg/ml.
Data set [2] is described as follows: Drug uptake in BALB/c nude mouse xenografted with human HCT-116 cells assessed as drug level in heart at 5 mg/kg, iv measured up to 24 hrs by LC-MS/MS analysis. The data set is classed as ADME, organism-based. The conditions noted are these: in vivo. The method in brief:
(§1)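 Male BALB/c nude mice bearing s.c. HCT116 tumours (200-300 mm3), 20 per group. Single tail-vein dose of 5 mg/kg. Five mice per group killed at 0.5, 4, 8 and 24 h and heart-perfused with PBS. Tissues homogenized in saline (4 µL/mg) and precipitated with methanol containing paclitaxel internal standard. Prodrug, released DTX and free DTX measured by LC-MS/MS.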
Background: A xenograft is tissue or cells of one species grown in another, often human tumour cells in immunodeficient mice.

Data set [3] can be described thus: Half life in Sprague-Dawley rat assessed as docetaxel level at 5 mg/kg, iv measured up to 72 hrs by LC-MS/MS analysis. Format: ADME, organism-based. The conditions noted are these: in vivo. The method, boiled down: (§2)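 Male SD rats (180-200 g), fasted 12 h with free water, n = 3 per group. Single tail-vein dose of 5 mg/kg in 0.5% DMSO/5% castor oil/5% ethanol/89.5% saline. Retro-orbital blood drawn 0.083-72 h with heparin. Plasma protein-precipitated with methanol containing paclitaxel internal standard, then analysed by LC-MS/MS. Parameters from non-compartmental analysis, mean ± SD. For the DTX group, parameters were calculated after converting dose to the molar equivalent of the prodrug.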

A short description of data set [4]: Toxicity in BALB/c nude mouse xenografted with human HCT-116 cells assessed as reduction in body weight at 11.7 mg/kg, ip administered once for every 7 days for 14 days relative to control. More on the design: scale not given: the % may be the effect or the level left. Format: organism-based. Particulars: in vivo, 336 h, time 14 day. The method in brief: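 HCT116 s.c. xenografts in male BALB/c nude mice, n = 6 per group. Dosing was ip once every 7 days for 2 weeks in DMSO/castor oil/ethanol/saline; vehicle controls got solvent. Body weight recorded every other day or every three days. Weight loss taken at day 14. Mean ± SD.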

Data set [5] relates to HCT-116. Put plainly: Antitumour activity against human HCT-116 cells xenografted in ip dosed BALB/c nude mouse assessed as tumour growth inhibition administered once for every 7 days for 14 days. The data set is classed as functional, organism-based. Particulars: time 14.0 day. The method in brief:
(§3)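 Male BALB/c nude mice received s.c. HCT116 cells (2 × 10^6 in 0.2 mL PBS). Once tumours reached 100-200 mm3, mice were randomized into groups of six. Dosing was ip, 0.1 mL/10 g, once every 7 days, in DMSO 0.5%/castor oil 5%/ethanol 5%/saline 89.5%; vehicle controls got solvent. Caliper volume V = L×W²×0.52 read every 2-3 days. Tumours excised and weighed on day 14.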

Data set [6] can be described thus: Apparent clearance in Sprague-Dawley rat at 5 mg/kg, iv measured up to 72 hrs by LC-MS/MS analysis. The data set is classed as ADME, organism-based. The conditions noted are these: Sprague-Dawley, in vivo, read-out: CL(app) (converted). The method in brief:
as §2

A short description of data set [7]: Toxicity in BALB/c nude mouse xenografted with human HCT-116 cells assessed as necrosis in liver at 11.73 mg/kg, ip administered once for every 7 days for 14 days by H and E staining based assay. The data set is classed as organism-based. The conditions noted are these: in vivo, 336 h, time 14 day. The method in brief:
(§4)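 At the end of the 14-day ip xenograft study (HCT116, BALB/c nude), heart and liver were collected from vehicle and molar-equivalent dose groups. Tissues fixed in 10% formalin in PBS and stained with H&E. Liver examined at 400×, heart at 100×.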

Data set [8] is described as follows: Toxicity in BALB/c nude mouse xenografted with human HCT-116 cells assessed as disordered myocardial fiber in heart at 11.73 mg/kg, ip administered once for every 7 days for 14 days by H and E staining based assay. The data set is classed as organism-based. Particulars: in vivo, 336 h, time 14 day. The method, boiled down:
as §4

Data set [9] concerns HCT-116. Put plainly: Antitumour activity against human HCT-116 cells xenografted in BALB/c nude mouse assessed as tumour growth inhibition at 23.4 mg/kg, ip administered once for every 7 days for 14 days relative to control. The data set is classed as functional. The conditions noted are these: HCT-116, ip, 336 h, time 14 day, read-out: TGI. The method in brief: as §3
The nature of data set [10]: Drug uptake in BALB/c nude mouse xenografted with human HCT-116 cells assessed as drug level in spleen at 5 mg/kg, iv measured up to 24 hrs by LC-MS/MS analysis. Particulars: in vivo. Format: ADME, organism-based. The method, boiled down: as §1
A short description of data set [11]: AUC (0 to infinity) in Sprague-Dawley rat at 5 mg/kg, iv measured up to 72 hrs by LC-MS/MS analysis. Format: ADME, organism-based. More on the design: route intravenous, dose 5 mg/kg, time <=72. Particulars: Sprague-Dawley, in vivo. The method, boiled down: as §2
The test system of data set [12] is HCT-116. Put plainly: Antitumour activity against human HCT-116 cells xenografted in BALB/c nude mouse assessed as tumour growth inhibition at 5.85 mg/kg, ip administered once for every 7 days for 14 days relative to control. The conditions noted are these: HCT-116, ip, 336 h, time 14 day, read-out: TGI. Format: functional. The method, boiled down:
as §3

The nature of data set [13]: AUC (0 to infinity) in Sprague-Dawley rat assessed as docetaxel level at 5 mg/kg, iv measured up to 72 hrs by LC-MS/MS analysis. Format: ADME, organism-based. The arrangement: route intravenous, dose 5 mg/kg, time <=72. Particulars: in vivo. The method, boiled down:
as §2

Data set [14] can be described thus: Apparent clearance in Sprague-Dawley rat assessed as docetaxel level at 5 mg/kg, iv measured up to 72 hrs by LC-MS/MS analysis. The conditions noted are these: in vivo. The data set is classed as ADME, organism-based. The method, boiled down: as §2
The nature of data set [15]: Toxicity in BALB/c nude mouse xenografted with human HCT-116 cells assessed as concentrated nucleus in liver at 11.73 mg/kg, ip administered once for every 7 days for 14 days by H and E staining based assay. Format: organism-based. Particulars: in vivo, 336 h, time 14 day. The method, boiled down: as §4
Data set [16] in a line: MRT (0 to infinity) in Sprague-Dawley rat assessed as docetaxel level at 5 mg/kg, iv measured up to 72 hrs by LC-MS/MS analysis. The data set is classed as ADME, organism-based. Particulars: in vivo. The method in brief: as §2
Data set [17] can be described thus: Toxicity in BALB/c nude mouse xenografted with human HCT-116 cells assessed as inflammatory cell invasion in heart at 11.73 mg/kg, ip administered once for every 7 days for 14 days by H and E staining based assay. The data set is classed as organism-based. Particulars: in vivo, 336 h, time 14 day. The method, boiled down: as §4
Data set [18] in a line: Toxicity in BALB/c nude mouse xenografted with human HCT-116 cells assessed as reduction in body weight at 5.85 mg/kg, ip administered once for every 7 days for 14 days relative to control. The data set is classed as organism-based. More on the design: scale not given: the % may be the effect or the level left. Particulars: in vivo, 336 h, time 14 day. The method, boiled down: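 HCT116 cells (2 × 10^6 in 0.2 mL PBS) inoculated subcutaneously into male BALB/c nude mice; at mean tumor volume 100-200 mm3, randomized, six mice per group. Dosed intraperitoneally once every 7 days in DMSO (0.5%)/castor oil (5%)/ethanol (5%)/saline (89.5%), 0.1 mL per 10 g; vehicle controls received solvent. Body weight monitored every other day or three days; mice weighed on day 14.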

Data set [19] can be described thus: Apparent volume of distribution in Sprague-Dawley rat assessed as docetaxel level at 5 mg/kg, iv measured up to 72 hrs by LC-MS/MS analysis. The data set is classed as ADME, organism-based. Particulars: in vivo. The method in brief:
as §2

Data set [20] is described as follows: Toxicity in ip dosed Kunming mouse measured for 14 days. Format: organism-based. The conditions noted are these: in vivo, time 14 day. The method, boiled down:
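Healthy Kunming mice of both sexes, 20 ± 2 g, randomised into 5 groups of 10 matched for weight and size. Compound given once intraperitoneally at 400, 300, 250 or 150 mg/kg in formulation solvent (0.5% DMSO, 5% castor oil, 5% ethanol, 89.5% saline), 0.1 mL per 10 g; vehicle controls received solvent. Deaths recorded daily for 14 days; LD50 by Bliss method.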

Residues, ends and D or L forms follow the SMILES beside them. *: point of attachment. X1 = CC(=O)O[C@@]12CO[C@@H]1C[C@H](O)[C@@]1(C)C(=O)[C@H](O)C3=C(C)[C@@H](OC(=O)[C@H](OC(=O)OCc4ccc(N*)cc4)[C@@H](NC(=O)OC(C)(C)C)c4ccccc4)C[C@@](O)([C@@H](OC(=O)c4ccccc4)[C@H]21)C3(C)C

As to `CC[C@H](C)[C@H](NC(=O)CNC(=O)[C@H](CCC(N)=O)NC(=O)[C@@H]1CCCN1C(=O)CNC(C)=O)C(=O)N[C@@H](C)C(=O)N[C@@H](CCSC)C(=O)N[C@@H](CCC(N)=O)C(=O)N[C@@H](CC(C)C)C(=O)Nc1ccc(COC(=O)O[C@@H](C(=O)O[C@H]2C[C@@]3(O)[C@@H](OC(=O)c4ccccc4)[C@@H]4[C@]5(OC(C)=O)CO[C@@H]5C[C@H](O)[C@@]4(C)C(=O)[C@H](O)C(=C2C)C3(C)C)[C@@H](NC(=O)OC(C)(C)C)c2ccccc2)cc1` (Ac-GPQGIAMQL-X1), in [1], the half-life at 50 ug/ml is 24.2 h. Moreover, the Drug uptake entry in [2] and in [10] was “Active” in each case. For the same compound, in data set [3], the t1/2 is 7.03 h. For the same compound, the Activity in data set [4] is reported as 8.5%; in [7] it was “Non-Toxic”; in data set [8], “Non-Toxic”; in data set [15], “Non-Toxic”; in data set [17], “Non-Toxic”; in data set [18], 4.9%. Also, in [5], the TGI result is “Dose-dependent effect”. Also, the clearance in [6] is 9.33 mL/min/kg. Further, the inhibition in vivo at 23.4 mg/kg in data set [9] stood at 56.1%. The compound also showed an AUC(0-inf) in data set [11] of 9240 ng·h/mL. Besides, the inhibition in vivo at 5.85 mg/kg in data set [12] was found to be 28.8%. For the same compound, the AUC in data set [13] was 299 ng·h/mL. In addition, the “CL(app)” value in data set [14] turned out to be 316.3 mL/min/kg. For the same compound, the MRT in [16] worked out at 9.04 h. Moreover, the Vz in [19] is 206.32 L/kg. The compound further yielded an LD50 at 336 h in data set [20] of 245 mg/kg.

In general, half-life refers to the time needed for the level to fall by half in the phase considered. The term AUC(0-inf) denotes the area under the concentration-time curve extrapolated to infinity. By AUC is commonly meant concentration integrated over time. One may read the MRT as a mean duration of stay, worked out from the concentration-time curve. For orientation: LD50 means the dose at which mortality reaches 50%.
